Laboratory results from ChEMBL document CHEMBL3864185, “Identification of N-(2-Phenoxyethyl)imidazo[1,2-a]pyridine-3-carboxamides as New Antituberculosis Agents” (ACS Med Chem Lett, 2016).
In brackets after ≈: the same amount, converted by molar mass.

Assays:
[1] = tested on: Mycobacterium tuberculosis; assay: Antimycobacterial activity against drug-sensitive Mycobacterium tuberculosis H37Rv ATCC 27294 after 7 days by microplate alamar blue assay; assay type: functional; conditions: H37Rv ATCC 27294, 168 h
Method in brief: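 Microplate Alamar Blue Assay against M. tuberculosis H37Rv ATCC 27294, read by fluorescence. MIC was the lowest concentration that reduced fluorescence by >90% relative to the mean of replicate bacterium-only controls.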

Pseudomonas aeruginosa = assay: Antibacterial activity against Pseudomonas aeruginosa 12-12 after 18 to 24 hrs by NCCLS M100-S11 based assay; assay type: functional
Streptococcus pneumoniae = assay: Antibacterial activity against Streptococcus pneumoniae ATCC 49619 after 18 to 24 hrs by NCCLS M100-S11 based assay; assay type: functional
[2] = tested on: Staphylococcus epidermidis; assay: Antibacterial activity against methicillin-sensitive Staphylococcus epidermidis 12-1 after 18 to 24 hrs by NCCLS M100-S11 based assay; assay type: functional
Escherichia coli = assay: Antibacterial activity against Escherichia coli ATCC 25922 after 18 to 24 hrs by NCCLS M100-S11 based assay; assay type: functional
Staphylococcus aureus [3] = assay: Antibacterial activity against methicillin-sensitive Staphylococcus aureus 12-1 after 18 to 24 hrs by NCCLS M100-S11 based assay; assay type: functional
Klebsiella pneumoniae = assay: Antibacterial activity against Klebsiella pneumoniae 12-1 after 18 to 24 hrs by NCCLS M100-S11 based assay; assay type: functional
[4] = tested on: Staphylococcus epidermidis; assay: Antibacterial activity against methicillin-resistant Staphylococcus epidermidis 12-6 after 18 to 24 hrs by NCCLS M100-S11 based assay; assay type: functional
Method in brief: (§1)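 Broth MIC set up per NCCLS M100-S11. Plates were incubated at 35 °C for 18–24 h. MIC was the lowest concentration that inhibited visible bacterial growth, i.e. complete growth inhibition.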

Staphylococcus aureus [5] = assay: Antibacterial activity against Staphylococcus aureus ATCC 25923 after 18 to 24 hrs by NCCLS M100-S11 based assay; assay type: functional
Staphylococcus aureus [6] = assay: Antibacterial activity against methicillin-resistant Staphylococcus aureus 12-2 after 18 to 24 hrs by NCCLS M100-S11 based assay; assay type: functional; method in brief: as §1
Rattus norvegicus [7] = assay: Acute toxicity in rat assessed as mortality at 500 mg/kg, po administered as single dose measured up to 7 days post dose; assay type: organism-based; conditions: in vivo, 168 h
Method in brief: (§2)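 Single dose given intravenously to mice (50 and 100 mg/kg) or orally to rats (500 and 1000 mg/kg).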

[8] = Tmax in rat at 25 mg/kg, po administered as single dose; assay type: ADME, organism-based; conditions: in vivo
Method in brief: (§3)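 Rats given one oral dose of 25 mg/kg; n = 6 animals, values as mean ± SD. Plasma profile gave Cmax, Tmax, AUC from zero to infinity, elimination half-life, mean residence time, apparent clearance (CL/F) and apparent volume of distribution (Vd/F).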

[9] = Cmax in rat at 25 mg/kg, po administered as single dose; assay type: ADME, organism-based; parameters: dose 25 mg/kg, route oral; conditions: in vivo; method in brief: as §3
[10] = Apparent volume of distribution in rat at 25 mg/kg, po administered as single dose; assay type: ADME, organism-based; conditions: in vivo; method in brief: as §3
[11] = Mean residence time in rat at 25 mg/kg, po administered as single dose; assay type: ADME, organism-based; conditions: in vivo; method in brief: as §3
[12] = AUC (0 to infinity) in rat at 25 mg/kg, po administered as single dose; assay type: ADME, organism-based; parameters: dose 25 mg/kg, route oral, time infinity; conditions: in vivo; method in brief: as §3
[13] = Half life in rat at 25 mg/kg, po administered as single dose; assay type: ADME, organism-based; conditions: in vivo; method in brief: as §3
Mus musculus = assay: Acute toxicity in mouse assessed as mortality at 50 to 100 mg/kg, iv administered as single dose measured up to 7 days post dose; assay type: organism-based; conditions: in vivo, 168 h; method in brief: as §2
[14] = Apparent clearance in rat at 25 mg/kg, po administered as single dose; assay type: ADME, organism-based; conditions: in vivo; method in brief: as §3
Rattus norvegicus [15] = assay: Acute toxicity in rat assessed as mortality at 1000 mg/kg, po administered as single dose measured up to 7 days post dose; assay type: organism-based; conditions: in vivo, 168 h; method in brief: as §2

Compound: COc1ccc(OCCNC(=O)c2c(C)nc3cc(C)ccn23)cc1
- MIC90 [1]: 2 µg/mL (≈ 5.89 µM)

Compound: Cc1ccc2nc(C)c(C(=O)NCCOc3ccccc3[N+](=O)[O-])n2c1
- MIC90 [1]: 0.303 µg/mL (≈ 0.855 µM)

Compound: NNC(=O)c1ccncc1 [ISONIAZID]
- MIC90 [1]: 0.049 µg/mL (≈ 0.357 µM)

Compound: COc1cccc(OCCNC(=O)c2c(C)nc3cc(C)ccn23)c1
- MIC90 [1]: 0.254 µg/mL (≈ 0.748 µM)

Compound: COc1ccccc1OCCNC(=O)c1c(C)nc2cc(C)ccn12
- MIC90 [1]: 2 µg/mL (≈ 5.89 µM)

Compound: Cc1ccn2c(C(=O)NCCOc3ccccc3[N+](=O)[O-])c(C)nc2c1
- MIC90 [1]: 0.5 µg/mL (≈ 1.41 µM)

Compound: Cc1ccn2c(C(=O)NCCOc3ccc([N+](=O)[O-])cc3)c(C)nc2c1
- MIC90 [1]: 4 µg/mL (≈ 11.3 µM)

Compound: Cc1ccc2nc(C)c(C(=O)NCCOc3ccccc3C)n2c1
- MIC (Pseudomonas aeruginosa): > 32 µg/mL
- MIC (Streptococcus pneumoniae): > 32 µg/mL
- MIC90 [1]: 0.038 µg/mL (≈ 0.118 µM)
- MIC [2]: > 32 µg/mL
- MIC (Escherichia coli): > 32 µg/mL
- MIC (Staphylococcus aureus [3]): > 32 µg/mL
- MIC (Klebsiella pneumoniae): > 32 µg/mL
- MIC [4]: > 32 µg/mL
- MIC (Staphylococcus aureus [5]): > 32 µg/mL
- MIC (Staphylococcus aureus [6]): > 32 µg/mL

Compound: Cc1ccc2nc(C)c(C(=O)NCCOc3ccc([N+](=O)[O-])cc3)n2c1
- MIC90 [1]: 0.245 µg/mL (≈ 0.691 µM)

Compound: Cc1ccn2c(C(=O)NCCOc3ccc(-c4ccccc4)cc3)c(C)nc2c1
- MIC90 [1]: 0.518 µg/mL (≈ 1.34 µM)

Compound: COc1ccc(OCCNC(=O)c2c(C)nc3ccc(C)cn23)cc1
- MIC (Pseudomonas aeruginosa): > 32 µg/mL
- MIC (Streptococcus pneumoniae): > 32 µg/mL
- MIC90 [1]: 0.031 µg/mL (≈ 0.0913 µM)
- MIC [2]: > 32 µg/mL
- MIC (Escherichia coli): > 32 µg/mL
- MIC (Staphylococcus aureus [3]): > 32 µg/mL
- MIC (Klebsiella pneumoniae): > 32 µg/mL
- MIC [4]: > 32 µg/mL
- MIC (Staphylococcus aureus [5]): > 32 µg/mL
- MIC (Staphylococcus aureus [6]): > 32 µg/mL

Compound: Cc1ccc(OCCNC(=O)c2c(C)nc3cc(C)ccn23)cc1
- MIC90 [1]: 0.673 µg/mL (≈ 2.08 µM)

Compound: Cc1ccn2c(C(=O)NCCOc3ccc(Br)cc3)c(C)nc2c1
- MIC90 [1]: 0.463 µg/mL (≈ 1.19 µM)

Compound: Cc1cccc(OCCNC(=O)c2c(C)nc3cc(C)ccn23)c1
- MIC90 [1]: 0.329 µg/mL (≈ 1.02 µM)

Compound: Cc1ccn2c(C(=O)NCCOc3ccc(Cl)cc3)c(C)nc2c1
- MIC90 [1]: 2 µg/mL (≈ 5.82 µM)

Compound: Cc1ccc2nc(C)c(C(=O)NCCOc3ccccc3)n2c1
- MIC (Pseudomonas aeruginosa): > 32 µg/mL
- MIC (Streptococcus pneumoniae): > 32 µg/mL
- MIC90 [1]: 0.054 µg/mL (≈ 0.175 µM)
- MIC [2]: > 32 µg/mL
- Activity (Rattus norvegicus [7]): Non-Toxic
- MIC (Escherichia coli): > 32 µg/mL
- Tmax [8]: 19.8 min
- Cmax [9]: 655 ng/mL
- Vd/F [10]: 33.8 L/kg
- MIC (Staphylococcus aureus [3]): > 32 µg/mL
- MRT [11]: 36.6 min
- AUC(0-inf) [12]: 453 ng·h/mL
- half-life [13]: 25.8 min
- MIC (Klebsiella pneumoniae): > 32 µg/mL
- MIC [4]: > 32 µg/mL
- MIC (Staphylococcus aureus [5]): > 32 µg/mL
- MIC (Staphylococcus aureus [6]): > 32 µg/mL
- Activity (Mus musculus): Non-Toxic
- CL/F [14]: 919 mL/min/kg

Compound: Cc1ccc2nc(C)c(C(=O)NCCNc3ccc(Br)cc3)n2c1
- MIC90 [1]: 0.25 µg/mL (≈ 0.646 µM)

Compound: Cc1ccn2c(C(=O)NCCOc3ccccc3)c(C)nc2c1
- MIC90 [1]: 0.935 µg/mL (≈ 3.02 µM)

Compound: Cc1ccn2c(C(=O)NCCOc3ccc(F)cc3)c(C)nc2c1
- MIC90 [1]: 2 µg/mL (≈ 6.11 µM)

Compound: Cc1ccn2c(C(=O)NCCOc3ccccc3C)c(C)nc2c1
- MIC90 [1]: 0.231 µg/mL (≈ 0.714 µM)

Compound: Cc1ccn2c(C(=O)NCCOc3cccc([N+](=O)[O-])c3)c(C)nc2c1
- MIC90 [1]: 0.5 µg/mL (≈ 1.41 µM)

Compound: CO[C@H]1/C=C/O[C@@]2(C)Oc3c(C)c(O)c4c(O)c(c(/C=N/N5CCN(C)CC5)c(O)c4c3C2=O)NC(=O)/C(C)=C\C=C\[C@H](C)[C@H](O)[C@@H](C)[C@@H](O)[C@@H](C)[C@H](OC(C)=O)[C@@H]1C [RIFAMPIN]
- MIC90 [1]: 0.05 µg/mL (≈ 0.0608 µM)

Compound: Cc1cccc(OCCNC(=O)c2c(C)nc3ccc(C)cn23)c1
- MIC (Pseudomonas aeruginosa): > 32 µg/mL
- MIC (Streptococcus pneumoniae): > 32 µg/mL
- MIC90 [1]: 0.029 µg/mL (≈ 0.0897 µM)
- MIC [2]: > 32 µg/mL
- MIC (Escherichia coli): > 32 µg/mL
- MIC (Staphylococcus aureus [3]): > 32 µg/mL
- MIC (Klebsiella pneumoniae): > 32 µg/mL
- MIC [4]: > 32 µg/mL
- MIC (Staphylococcus aureus [5]): > 32 µg/mL
- MIC (Staphylococcus aureus [6]): > 32 µg/mL

Compound: COc1cccc(OCCNC(=O)c2c(C)nc3ccc(C)cn23)c1
- MIC (Pseudomonas aeruginosa): > 32 µg/mL
- MIC (Streptococcus pneumoniae): > 32 µg/mL
- MIC90 [1]: 0.03 µg/mL (≈ 0.0884 µM)
- MIC [2]: > 32 µg/mL
- Activity (Rattus norvegicus [7]): Non-Toxic
- MIC (Escherichia coli): > 32 µg/mL
- Tmax [8]: 10.2 min
- Cmax [9]: 351 ng/mL
- Vd/F [10]: 188 L/kg
- MIC (Staphylococcus aureus [3]): > 32 µg/mL
- MRT [11]: 42.6 min
- AUC(0-inf) [12]: 214 ng·h/mL
- half-life [13]: 67.2 min
- MIC (Klebsiella pneumoniae): > 32 µg/mL
- MIC [4]: > 32 µg/mL
- MIC (Staphylococcus aureus [5]): > 32 µg/mL
- MIC (Staphylococcus aureus [6]): > 32 µg/mL
- Activity (Mus musculus): Non-Toxic
- CL/F [14]: 1940 mL/min/kg

Compound: Cc1ccc2nc(C)c(C(=O)NCCOc3ccc(Cl)cc3)n2c1
- MIC (Pseudomonas aeruginosa): > 32 µg/mL
- MIC (Streptococcus pneumoniae): > 32 µg/mL
- MIC90 [1]: 0.03 µg/mL (≈ 0.0873 µM)
- MIC [2]: > 32 µg/mL
- MIC (Escherichia coli): > 32 µg/mL
- MIC (Staphylococcus aureus [3]): > 32 µg/mL
- MIC (Klebsiella pneumoniae): > 32 µg/mL
- MIC [4]: > 32 µg/mL
- MIC (Staphylococcus aureus [5]): > 32 µg/mL
- MIC (Staphylococcus aureus [6]): > 32 µg/mL

Compound: Cc1ccc2nc(C)c(C(=O)NCCOc3ccc(Br)cc3)n2c1
- MIC (Pseudomonas aeruginosa): > 32 µg/mL
- MIC (Streptococcus pneumoniae): > 32 µg/mL
- MIC90 [1]: 0.027 µg/mL (≈ 0.0695 µM)
- MIC [2]: > 32 µg/mL
- Activity (Rattus norvegicus [7]): Non-Toxic
- MIC (Escherichia coli): > 32 µg/mL
- Tmax [8]: 30 min
- Cmax [9]: 225 ng/mL
- Activity (Rattus norvegicus [15]): Non-Toxic
- Vd/F [10]: 186 L/kg
- MIC (Staphylococcus aureus [3]): > 32 µg/mL
- MRT [11]: 96 min
- AUC(0-inf) [12]: 288 ng·h/mL
- half-life [13]: 90 min
- MIC (Klebsiella pneumoniae): > 32 µg/mL
- MIC [4]: > 32 µg/mL
- MIC (Staphylococcus aureus [5]): > 32 µg/mL
- MIC (Staphylococcus aureus [6]): > 32 µg/mL
- Activity (Mus musculus): Non-Toxic
- CL/F [14]: 1440 mL/min/kg

Compound: Cc1ccc(OCCNC(=O)c2c(C)nc3ccc(C)cn23)cc1
- MIC90 [1]: 0.204 µg/mL (≈ 0.631 µM)

Compound: COc1ccccc1OCCNC(=O)c1c(C)nc2ccc(C)cn12
- MIC90 [1]: 0.401 µg/mL (≈ 1.18 µM)

Compound: Cc1ccc2nc(C)c(C(=O)NCCOc3ccc(F)cc3)n2c1
- MIC90 [1]: 0.146 µg/mL (≈ 0.446 µM)

Compound: Cc1ccc2nc(C)c(C(=O)NCCOc3ccc(-c4ccccc4)cc3)n2c1
- MIC90 [1]: 0.39 µg/mL (≈ 1.01 µM)
